The list is not random: actives were taken first. Their share in the collection is about 2.4%.
APOBEC3G inh = blocks human APOBEC3G single-stranded DNA deamination; 330,000 compounds, 0.28% hits; recombinant A3G, ssDNA deamination FAM/TAMRA fluorescence; AID 493012; inhibition, % at 20 µM; Q9HC16;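 active means inhibition of at least 40% at 20 µM, with no more than 30% in the related APOBEC3A deaminase screen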;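 further: plate controls were DMSO wells with A3G for no effect and wells lacking A3G enzyme for full effect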
PfGluPho inh = PfG6PD (Plasmodium falciparum) enzyme inhibition; PfGluPho enzyme, NADPH resazurin-diaphorase fluorescence; inhibition, % at 20 µM; 350,000 compounds, 0.78% hits; AID 504690;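 active means inhibition reaching at least a set limit at 20 µM in the primary screen, cut at about 59% in these data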;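 further: 0% = DMSO wells with substrate and 100% = DMSO wells lacking glucose-6-phosphate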
PfM18AAP inh-1 = blocks P. falciparum M18 aspartyl aminopeptidase. inhibition, % at 7.35 µM. 290,000 compounds, 1.2% hits. AID 1822. recombinant PfM18AAP, H-Glu-NHMec fluorogenic cleavage;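 active means inhibition above the campaign mean inhibition over all tested compounds plus 3 SD, cut at about 28% in these data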;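 further: 0% = plate median of test compound wells and 100% = 2 mM ZnCl2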
SUMO HTRF inh = inhibitors of human SUMOylation (UBC9); P63279; HTRF SUMOylation assay, SAE1/SAE2 + UBC9, in vitro; 290,000 compounds, 0.36% hits; inhibition, % at 35 µM; in the data active means inhibition above about 50%, passing the limit was not always enough
Target sequence (P63279 whole entry, looked up): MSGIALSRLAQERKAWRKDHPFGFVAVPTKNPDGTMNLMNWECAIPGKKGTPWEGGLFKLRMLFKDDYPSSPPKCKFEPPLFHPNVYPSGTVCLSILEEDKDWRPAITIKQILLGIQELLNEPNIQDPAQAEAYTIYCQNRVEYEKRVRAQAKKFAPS
A3A deaminase = human APOBEC3A DNA deaminase inhibition. P31941. recombinant A3A, FAM/TAMRA ssDNA deamination fluorescence. inhibition, % at 20 µM. 330,000 compounds, 0.41% hits. AID 493011;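 active means at least 40% inhibition at 20 µM here, with at most 30% in a related deaminase screen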;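 further: plate controls were A3A with DMSO for no effect and wells lacking A3A enzyme for full effect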
Target sequence (P31941 whole entry, looked up): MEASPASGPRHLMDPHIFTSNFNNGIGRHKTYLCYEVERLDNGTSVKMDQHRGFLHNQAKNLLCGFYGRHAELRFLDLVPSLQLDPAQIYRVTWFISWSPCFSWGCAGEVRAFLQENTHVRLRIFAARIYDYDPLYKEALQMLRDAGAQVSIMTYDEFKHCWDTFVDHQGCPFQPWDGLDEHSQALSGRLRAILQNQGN
HKDC1 inh = blocks human hexokinase HKDC1 activity; Q2TB90; recombinant HKDC1, G6PDH/diaphorase resazurin coupled fluorescence; inhibition, % at 20 µM; 340,000 compounds, 0.16% hits; AID 493160;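 active means inhibition above about 35% when tested at 20 µM, limit read from the data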;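 further: plate controls were DMSO wells with enzyme for no effect and DMSO wells lacking enzyme for full effect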
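Assay system: in-house recombinant HK5 (HKDC1) enzyme. Input: HKDC1 at 5 µg/mL. Medium: Tris pH 8.0 buffer with MgCl2, Tween-20, BSA, BME. Dosing: single 20 µM dose. Schedule: 90 min reaction incubation at room temperature, dark. Signal: resazurin-to-resorufin fluorescence via G6PDH and diaphorase coupling, 525/613 nm. Controls: DMSO-enzyme wells negative, buffer-substituted wells positive.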
PfM18AAP inh-2 = PfM18AAP inhibition, confirmation; inhibition, % at 7.35 µM; recombinant PfM18AAP, H-Glu-NHMec fluorogenic cleavage; AID 2170; 2,400 compounds, 28% hits; shares compounds with PfM18AAP inh-1;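 active means mean inhibition over replicate wells above the hit cutoff set for the earlier primary screen, cut at about 29% in these data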;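 further: 0% = median of test compound wells and 100% = 2 mM ZnCl2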
CTSL1 confirm = Cathepsin L (human) inhibition, confirmation | AID 2178 | 2,400 tested, under 10 active | inhibition, % at 5.96 µM | shares compounds with PfM18AAP inh-1 | purified cathepsin L1, Z-Leu-Arg-MCA fluorescence;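 active means average inhibition across replicates above the hit cutoff set in the earlier primary screen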;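 further: 0% = median of test compound wells and 100% = Z-Phe-Ala-diazomethylketone 1 µM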
The depositor's hits bear a star; / = not tested or not shown.

SMILES	APOBEC3G inh	PfGluPho inh	PfM18AAP inh-1	SUMO HTRF inh	A3A deaminase	HKDC1 inh	PfM18AAP inh-2	CTSL1 confirm
CCN(CCCNC(=O)C1CCC(=O)N1Cc1ccccc1Cl)c1cccc(C)c1 (stereo not given)	0	13	37*	11	5	-3	-23	-1
Cc1ccc(-n2c(O)c(/C=N/c3ncn[nH]3)c3ccccc3c2=O)cc1	-8	6	37*	10	-4	6	-16	6
CC[C@H](C)[C@H](NC(=O)[C@H](Cc1ccc(O)cc1)NC(=O)[C@@H](N)C(C)C)C(=O)N[C@@H](Cc1cnc[nH]1)C(=O)N1CCC[C@H]1C(=O)N[C@@H](Cc1ccccc1)C(=O)O	-1	-16	-4	7	2	-4	/	/
CCOc1ccccc1C(=O)Nc1ccc2c(c1)C(=O)NC2=O	-2	-1	-1	-2	-3	-6	/	/
Cc1nn(-c2ccc(F)cc2)c2nc(N)c(C#N)c(-c3ccc(O)c(O)c3)c12	-6	2	69*	-6	0	5	48*	-1
O=C1NN(c2ccccc2)C(=O)/C1=C\c1coc2ccc(O)cc2c1=O	5	5	37*	22	14	10	-4	-6
C/C(=N\NC(=O)CC#N)c1ccc(Oc2ccccc2)cc1	-8	-7	33*	7	2	-7	-28	2
CC1CCc2c(sc(NC(=O)CCCn3cnc([N+](=O)[O-])n3)c2C(N)=O)C1 (stereo not given)	0	-10	6	8	5	2	/	/
CC(=O)Nc1ccc(C(=O)COC(=O)CCN2C(=O)C3CC=CCC3C2=O)cc1 (stereo not given)	-6	22	-14	21	1	-7	/	/
Cc1ccc(S(=O)(=O)N/N=C/c2ccc(O)c(O)c2)cc1[N+](=O)[O-]	-1	2	54*	-20	1	-2	45*	4
Cc1ccc(C)c(OCC(=O)Nc2ccc(S(=O)(=O)N3CCN(C)CC3)cc2)c1	-3	4	3	11	0	-2	/	/
CCn1c(=O)c(=O)[nH]c2cc(C(=O)NCC3CCCCC3)ccc21	0	4	-4	17	5	-4	/	/
CCOC(=O)C1=C(COC(=O)CSc2ccc(Br)cc2)NC(=O)NC1C (stereo not given)	0	14	/	/	5	0	/	/
COc1ccc(C(C[N+](=O)[O-])c2c(-c3ccccc3)cc3ccccn23)cc1OC (stereo not given)	-2	22	21	-16	1	-4	/	/
C=CCn1cc(/C=C/c2cc[n+](C)cc2)c2ccccc21	-16	5	5	18	38	3	/	/
O=C(Nn1cnnc1)c1ccc(Cl)cc1	0	12	42*	8	-2	-6	26	0
Nc1nc(SCC(=O)Nc2ccc([N+](=O)[O-])cc2Br)n[nH]1	-1	-3	-3	12	-1	-3	/	/
CCN(CC)c1ccc(NS(=O)(=O)c2ccc(OC)cc2)cc1	-8	27	32*	10	-1	-5	-27	1
CCOC(=O)C1C(=O)C=C(c2cccs2)CC1c1ccccc1 (stereo not given)	1	11	56*	-12	3	-11	-43	-1
O=C1C2CC=C(Cl)CC2C(=O)N1c1ncn[nH]1 (stereo not given)	-1	-5	53*	2	10	-3	8	-6
O=C(Nn1cnnc1)c1ccc(F)c(S(=O)(=O)N2CCCCC2)c1	-4	-10	47*	0	0	-5	53*	2
CCC(C)(C)NC(=O)c1cc(C(=O)OC)cc([N+](=O)[O-])c1	-8	0	7	4	0	-4	/	/
Cc1cc(NC(=O)c2cncc(Br)c2)no1	-8	-6	6	14	-5	3	/	/
Cc1cccc2sc(NNC(=O)c3ccc(S(=O)(=O)N4CC(C)CC(C)C4)cc3)nc12 (stereo not given)	7	4	32*	-26	-1	-23	-29	0
CC(C)(C)c1ccc(C(=O)NNC(=O)c2ccc(Cl)cc2)cc1	0	8	6	13	3	14	/	/
Cc1ccc(C(=O)Nn2cnnc2)c(Cl)c1	3	-2	49*	4	0	-5	42*	-6

From PubChem
